The record followed here is paper PMC9393037 (International Journal of Nanomedicine, 2022).

Series [1] deals with MCAO mice. Description: MCAO model: Nissl, TUNEL and LC3 immunofluorescence staining of brain sections. Type of series: in vivo, C57BL/6 mice. To be noted: i.v. for 7 days.
The test system of series [2] is MCAO mice. Description: MCAO model: behavioural tests. Format: in vivo, C57BL/6 mice. Particulars: i.v. for 7 days, seventh day after the operation. An outline of the steps:
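Male C57BL/6 mice (6-8 weeks, 24-26 g), four per group, were anaesthetised with 5% chloral hydrate i.p. The right CCA/ECA/ICA were exposed, and a monofilament was placed and removed after 1 h for reperfusion; sham mice had no monofilament. Dosing was i.v. for 7 days: free compound 3 mg/kg, micelles 1 or 3 mg/kg, edaravone 3 mg/kg. A blinded investigator scored Longa on days 1 and 7.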

Series [3] in a line: Pharmacokinetics after single i.v. administration to rats. Format: in vivo, Sprague Dawley rats. The procedure, abridged: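 Male Sprague Dawley rats (7-9 weeks, 240-260 g), six per group, were fasted overnight. Each received one tail-vein dose of 2 mg/kg as free compound (saline with 30% propylene glycol) or micelles. Jugular blood was drawn into heparinised tubes at 0.03–8 h, and plasma was separated at 4 ℃. Samples were quantified by validated LC-ESI-MS/MS, and PK parameters were calculated; mean ± SD.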

The nature of series [4]: Tissue distribution and targeting evaluation after i.v. administration to mice. Particulars: for Cmax: male, ICR, mouse, iv, 2.8 mg/kg. Type of series: in vivo, ICR mice. An outline of the steps: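 Male ICR mice (6-8 weeks, 27-28 g) received 2.8 mg/kg i.v. as free compound or micelles. Four mice were killed per time point (0.17, 0.5, 1, 2 h), and heart, liver, lung, kidney and brain were collected. Tissues were rinsed, weighed, homogenised in cold saline (1:2 w/v), centrifuged, and supernatants assayed by LC-MS/MS.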

A further series can be described thus: In vitro release study. Type of series: physicochemical. To be noted: PBS pH = 7.4 and pH = 5, 1% SDS, 37 ℃. An outline of the steps: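 Test compound-loaded micelles or free test compound were placed in a pre-soaked dialysis bag (MWCO 500) immersed in PBS containing 1% (w/v) SDS at pH 7.4 or pH 5. Bags were shaken at 200 rpm at 37 ℃. Outside medium was sampled at 0.5, 1, 2, 4, 6, 8, 12, 24 and 48 h and replaced with fresh PBS. Cumulative release was tracked.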

Where [5] appears, read: Sprague Dawley, rat, plasma, iv, 2 mg/kg.

The term AUC(0-inf) denotes the area under the concentration-time curve extrapolated to infinity. By AUC(0-t) is commonly meant the area under the concentration-time curve up to a stated or last time point. Low values mean low exposure, high ones high exposure. Usually MRT last stands for the average time that molecules of a dose stay in the body. The clearance is a measure of how efficiently the substance is removed, as volume per time. Read a low clearance as a low capacity for elimination. What is called Cmax is the maximum level reached in the sampled fluid or tissue.

`O=C(/C=C/c1ccc(O)cc1)c1ccc(O)cc1O` [ISL, (e)-1-(2,4-dihydroxyphenyl)-3-(4-hydroxyphenyl) −2-propen-1-one]: the “Nissl staining of neurons (Nissl bodies)” value with MCAO mice [1] was “not significantly different from that in the model group”. Moreover, the “number of positive cells expressing the LC3 protein” value in the series on MCAO mice [1] is “less than that in the model group and more than that in the ISL-M group”. Also, the “number of positive cells stained with the TUNEL” value with MCAO mice [1] is “less than that in the model group and more than that in the ISL-M group”. The “neurological scores (Longa scores) compared with the MCAO model group” value in the series with MCAO mice [2] is recorded as “significantly decreased”. This compound had a total exposure AUC(0-inf) in series [3] (setting [5]) of 373 ± 106 ng·h/mL. In addition, the AUC(0-t) in series [3] (setting [5]) stood at 307 ± 92.5 ng·h/mL. Besides, the MRT last in series [3] (setting [5]) is 10.2 ± 1.8 min. The compound further had a clearance in series [3] (setting [5]) of 96.3 mL/min/kg. In addition, the “detectability of ISL in plasma over time” value in series [3] (rats, single i.v. 2 mg/kg) was “could not be detected after 2 hours”. In series [3] (rats, single i.v. 2 mg/kg, plasma ISL), the “CL (clearance rate)” value is on record as 5.78 ± 1.74 L/h/kg. The maximum concentration (Cmax) is 21.7 ± 3.45 ng/g in series [4] (brain); 69.2 ± 10.5 ng/g in series [4] (heart); 713 ± 35 ng/g in series [4] (kidney); 574 ± 137 ng/g in series [4] (liver); 179 ± 31.4 ng/g in series [4] (lung). Also, the “detectability of ISL in tissues 1 h after administration” value in series [4] (mice, i.v. 2.8 mg/kg, 1 h) is “could not be detected”. Further, the AUC is 8.34 ± 0.61 ng·h/g in series [4] (mice, i.v. 2.8 mg/kg, Brain); 18.66 ± 2.11 ng·h/g in series [4] (mice, i.v. 2.8 mg/kg, Heart); 174.7 ± 9.70 ng·h/g in series [4] (mice, i.v. 2.8 mg/kg, Kidney); 207.70 ± 28.50 ng·h/g in series [4] (mice, i.v. 2.8 mg/kg, Liver); 55.24 ± 6.28 ng·h/g in series [4] (mice, i.v. 2.8 mg/kg, Lung). For the same compound, the cumulative release in the series “In vitro release study” (in eight hours) was approximately 90%; in “In vitro release study” (within the first four hours) it was “More than 60%”.
